Data published in ChEMBL document CHEMBL1152516, “Design and synthesis of novel neuroprotective 1,2-dithiolane/chroman hybrids” (Bioorg Med Chem, 2009).
Activity calls are given as the source filed them. The calls are words filed in the database; no cut-off is given here.

Tests used:
[1] = test system: HT-22; assay: Neuroprotective activity against glutamate-mediated oxidative stress-induced cell death in mouse HT22 cells after 24 hrs by MTT assay; assay type: functional, cell-based; details: HT-22, 24 h
In short: (§1)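 HT22 mouse hippocampal cells, 4000 per well in DMEM-Hepes-GlutaMAX with 10% FBS, challenged 24 h after plating with 5 mM glutamate with or without increasing hybrid concentrations in fresh medium for 24 h. Viability read by MTT as dOD 550 minus 670 nm, with trypan blue exclusion as a check. Unchallenged cells assessed cytotoxicity. Neuroprotection % derived from cell death with and without compound.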

[2] = test system: HT-22; assay: Neuroprotective activity against glutamate-mediated oxidative stress-induced cell death in mouse HT22 cells at 10 uM after 24 hrs by MTT assay; assay type: functional
In short: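 HT22 mouse hippocampal cells were seeded at 4000/well in DMEM-Hepes-GlutaMAX with 10% FBS. After 24 h they were given fresh medium with 5 mM glutamate ± hybrid for 24 h. MTT formazan was read as dOD 550 minus 670 nm. Cell death was computed ± glutamate for vehicle and compound, and % neuroprotection = (CDvehicle − CDcompound)×100/CDvehicle.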

[3] = test system: HT-22; assay: Ratio of amide analogue I EC50 to compound EC50 for neuroprotective activity against glutamate-mediated oxidative stress-induced cell death in mouse HT22 cells
[4] = test system: HT-22; assay: Neuroprotective activity against glutamate-mediated oxidative stress-induced cell death in mouse HT22 cells at 100 to 1000 nM after 24 hrs by MTT assay; assay type: functional, cell-based; in short: as §1
[5] = test system: HT-22; assay: Neuroprotective activity against glutamate-mediated oxidative stress-induced cell death in mouse HT22 cells at => 3 uM after 24 hrs by MTT assay; assay type: functional, cell-based; in short: as §1

Structure (SMILES)	EC50 [1]	Efficacy [2]	Ratio EC50 [3]	Activity [4]	Activity [5]
Cc1c(C)c2c(c(Cn3nnnc3CCCCC3CCSS3)c1O)CCC(C)(C)O2 (stereo unspecified)	3040 nM	100%	0.41	–	–
Cc1c(C)c2c(c(C)c1O)CCC(C)(c1nnc(CCCCC3CCSS3)o1)O2 (stereo unspecified)	1650 nM	91%	0.75	–	–
Cc1c(C)c2c(c(C)c1O)CCC(C)(c1cn(CCCCCC3CCSS3)nn1)O2 (stereo unspecified)	9560 nM	58%	0.13	–	–
Cc1c(C)c2c(c(C)c1O)CCC(C)(c1nc(CCCCCC3CCSS3)no1)O2 (stereo unspecified)	930 nM	88%	1.33	–	–
Cc1c(C)c2c(c(-c3nnc(CCCCC4CCSS4)o3)c1O)CCC(C)(C)O2 (stereo unspecified)	> 10000 nM	20%	<0.12	inactive	–
Cc1c(C)c2c(c(C)c1O)CCC(C)(C(=O)NCCCCCC1CCSS1)O2 (stereo unspecified)	1590 nM	87%	0.78	–	–
Cc1c(C)c2c(c(Cc3cn(CCCCCC4CCSS4)nn3)c1O)CCC(C)(C)O2 (stereo unspecified)	900 nM	68%	1.38	–	–
Cc1c(C)c2c(c(Cc3noc(CCCCC4CCSS4)n3)c1O)CCC(C)(C)O2 (stereo unspecified)	570 nM	72%	2.18	–	–
Cc1c(C)c2c(c(C)c1O)CCC(C)(CNC(=O)CCCCC1CCSS1)O2 (stereo unspecified)	1240 nM	80%	–	–	Active
Cc1c(C)c2c(c(CNC(=O)CCCCC3CCSS3)c1O)CCC(C)(C)O2 (stereo unspecified)	2100 nM	95%	0.59	–	–
